UPR XBP1 act: activators of adaptive XBP1 UPR arm, primary screen, cell-based, CHO-XBP1 luciferase reporter, luminescence, uHTS; IRE1-XBP1 UPR activation; percent of tunicamycin response, DMSO as zero; activation, % at 20 µM; actives 0.33% (n = 330,000); AID 463104, 2010;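 active = versus positive control, 20 µM dose yields 30% or more activation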
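Assay system: IRE1-XBP1 luciferase reporter CHO line. Input: 1000 cells/well. Buffer or medium: F12 with 10% serum. Doses: 20 µM, 1% DMSO. Times: overnight seeding at 37 °C, 6 h compound treatment at 37 °C. Technique: Steady-Glo luciferase glow luminescence, 10 min after reagent addition.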
UPR CHOP act: activators of apoptotic CHOP UPR arm, primary screen, cell-based, CHO-CHOP luciferase reporter, luminescence, uHTS; UPR activation; percent of tunicamycin response over DMSO baseline; activation, % at 10 µM; actives 0.34% (n = 330,000);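 active = at 10 µM dose, activation of 40% or more, normalized to positive control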
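System: CHO-CHOP luciferase reporter cell line | Buffer or medium: F12 medium containing 10% fetal bovine serum | Doses: One dose, 10 µM in 0.5% DMSO | Times: 6 h compound exposure at 37 °C after overnight seeding | Signal: Luciferase luminescence | Read-out: % activation vs tunicamycin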
CHOP inh: inhibitors of CHOP promoter induction, primary screen, cell-based, unfolded protein response, luciferase reporter; CHO-K1 CHOP-promoter luciferase, tunicamycin-induced, 15-18 h; actives 3.8% (n = 220,000); inhibition, % at 10 µM;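 active = compounds that reduced the stress-induced luciferase reporter signal by more than about 70% of percent inhibition, limit read from the data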
Bfl-1 A1 inh: caspase 3/7 activation in MEF A1-2A-BIM cells, primary screen, A1 inhibitor project, cell-based, luminescence, HTS. caspase activation, % (test concentration not listed). Caspase-Glo 3/7 luminescence, 3 h; percent of clofoctol response, vehicle zero. actives 0.066% (n = 330,000);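 active = over half of replicate activation scores above 10%, or exactly half above 10 with the replicate mean above 10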
Large screens that a line does not name were inactive. This is one part of a sample in which hits are shown more often than they occur.

C=CCn1c(C)cc(C(=O)Cn2ncc(Cl)c(Cl)c2=O)c1C	CHOP inh 75 (no result: UPR XBP1 act, UPR CHOP act)
CCN1CCN(C(c2cc3cccc(C)c3[nH]c2=O)c2nnnn2Cc2ccccc2)CC1 (stereo not drawn)	none
O=C(Cc1ccccc1)Nc1scc(-c2ccccc2)c1C(=O)N1CCOCC1	none
CC(=O)N1CC=C2C(C#N)=C(N)C(C#N)(C#N)C(CCc3ccccc3)C2C1 (stereo not drawn)	CHOP inh 73
CCOC(=O)C1=C(COc2ccccc2)NC(=O)NC1c1cccc([N+](=O)[O-])c1 (stereo not drawn)	none (no result: CHOP inh)
C=C[C@H]1CN2CCC1C[C@@H]2[C@@H](O)c1ccnc2ccc(OC)cc12 (stereo partly drawn)	none (no result: UPR XBP1 act, UPR CHOP act, Bfl-1 A1 inh)
O=C(OCC(=O)N1CCCC1=O)c1cc2ccccc2o1	none (no result: CHOP inh)
COc1cc(/C=C/[N+](=O)[O-])ccc1OCc1cccc(C(=O)O)c1	CHOP inh 77.1 (no result: Bfl-1 A1 inh)
Cc1ccc(Nc2nc(=O)c3cc([N+](=O)[O-])ccc3s2)cc1	CHOP inh 93
CCOc1ccc(NC(=O)CN2C(=O)NC(CCc3ccccc3)C2=O)cc1OCC (stereo not drawn)	none (no result: CHOP inh)
Nc1nc(SCc2ccc(Cl)cc2Cl)n[nH]1	none
Cc1ccc(S(=O)(=O)N(CCC(=O)NCc2ccccc2F)c2ccccc2)cc1	none (no result: CHOP inh)
CCCCCCC1CC(CC(=O)Nc2ccc([N+](=O)[O-])cc2)C(=O)O1 (stereo not drawn)	CHOP inh 94.8
CCn1c(=NC(=O)c2ccc(S(=O)(=O)N3CCOCC3)cc2)sc2cccc(OC)c21	CHOP inh 83.2
CSc1cccc(CN2CCCC(CO)(Cc3cccc(Cl)c3)C2)c1 (stereo not drawn)	CHOP inh 95
O=C(NNC(=O)c1cc2cc3ccccc3nc2s1)c1ccc(F)cc1	CHOP inh 88.7
O=C(Nc1nnc(-c2ccc3c(c2)CCCC3)o1)C1CCCCC1	CHOP inh 84 (no result: Bfl-1 A1 inh)
O=c1cc2c(nn1Cc1cccc(Cl)c1)-c1ccccc1CC2	CHOP inh 95
O=C(COc1ccc(Cl)cc1)Nc1ccccc1C(=O)NCc1cccnc1	none (no result: CHOP inh)
COc1ccccc1CNC(=O)c1cc(C(C)=O)c[nH]1	none (no result: CHOP inh)
COc1ccc(C)cc1NC(=O)c1cc2ccccc2o1	CHOP inh 71
CCCNC(=O)C(=O)Nc1ccc(N(C)C)cc1	none
COc1cc(/C=C(\C#N)C(=O)NCCc2ccccc2)cc(OC)c1O	none
Cc1ccc(OCCN2C(=O)C(=O)c3cc(C)ccc32)cc1	none
CN(C)CCCNC(=O)c1ccccn1	none
CC(C)Oc1ccc(C(=O)Nc2ccc(N3CCCCC3)cc2)cc1	CHOP inh 70.7
CC(C)CC(=O)Nc1nnc(-c2ccco2)s1	CHOP inh 84.3
O=c1cc2c(nn1Cc1ccccc1Cl)-c1ccccc1CC2	CHOP inh 86
O=C(Cn1ncc(Cl)c(Cl)c1=O)c1ccc(Cl)cc1	CHOP inh 102 (no result: UPR XBP1 act, UPR CHOP act)
Cc1ccc(Cn2ccc(NC(=O)c3cc(-c4ccc(Cl)cc4)on3)n2)cc1	none
CCCCC1CCC(C(=O)NCc2ccc3c(c2)OCO3)CC1 (stereo not drawn)	CHOP inh 83
CCOC(=O)/C(C#N)=C1\Nc2ccccc2N=C1N(CC(C)C)CC(C)C	CHOP inh 76.5
CN(C)c1ccc(NC(=O)C(=O)NCCOc2ccccc2)cc1	CHOP inh 70
CCOc1ccc(NC(=O)Nc2cccc(C(=O)O)c2)cc1	CHOP inh 93
O=c1[nH]nc(Cc2ccc(-c3cccc(Cl)c3)o2)c2ccccc12	CHOP inh 72
Cn1c(-c2cc(Cl)ccc2O)nc2c1c(=O)[nH]c(=O)n2Cc1ccccc1	none
O=[N+]([O-])c1ccc(-c2ccc(/C=N/Nc3nc(N4CCCCC4)nc(N4CCCCC4)n3)o2)cc1	CHOP inh 95 (no result: Bfl-1 A1 inh)
CN1C(=O)c2cccc(NCCCCCCN3C(=O)c4ccccc4C3=O)c2C1=O	CHOP inh 71.1
COc1nc(Nc2nc3ccccc3c(=O)[nH]2)nc2ccc(C)cc12	CHOP inh 88
C=C(C)c1cccc(C(C)(C)NC(=O)N(Cc2ccccc2)Cc2ccco2)c1	CHOP inh 83
Cc1ccc([N+](=O)[O-])cc1S(=O)(=O)Nc1ccc(-c2ccc(N3CCOCC3)nn2)cc1	none (no result: CHOP inh)
O=C1O/C(=C/c2ccccc2)N=C1c1ccccc1	CHOP inh 87
CC1(C)Cc2c(c(-c3ccco3)nc3sc4c(NCC5CCCO5)ncnc4c23)CO1 (stereo not drawn)	CHOP inh 95
Cc1ccc(NC(=O)c2cc3ccccc3o2)cc1S(=O)(=O)N(C)C	none (no result: UPR XBP1 act, UPR CHOP act, Bfl-1 A1 inh)
O=C(OCn1ncc(Cl)c(Cl)c1=O)c1ccccc1Cl	CHOP inh 107 (no result: UPR XBP1 act, UPR CHOP act)
CCN(C(=O)COC(=O)c1ccc([N+](=O)[O-])o1)C1CCCCC1	none (no result: CHOP inh)
Cc1ccc2nc(SCc3ccc([N+](=O)[O-])cc3)nc(C)c2c1	CHOP inh 75
C=CCN1CCc2c(cc(O)c(O)c2Cl)C(c2ccccc2)C1 (stereo not drawn)	none
Cc1cc(C(=O)Nc2c(C)nn(Cc3ccc(F)cc3)c2C)on1	CHOP inh 81
Cc1ccc(C)c(NC(=S)NNC(=O)c2csc3c2CCC(C)C3)c1 (stereo not drawn)	CHOP inh 90
CCCC(=O)NC(NC(=S)Nc1ccc(S(N)(=O)=O)cc1)C(Cl)(Cl)Cl (stereo not drawn)	none
Cc1cccc(C)c1NS(=O)(=O)c1ccc(NC(=O)c2ccc(Cl)c([N+](=O)[O-])c2)cc1	CHOP inh 73
CCCCS(=O)(=O)Nc1ccc(N2CCOCC2)c(S(=O)(=O)N2CCOCC2)c1	none (no result: CHOP inh)
Cc1ccccc1-c1cc(C(=O)Nc2sc(C)c(C)c2C(N)=O)c2ccccc2n1	CHOP inh 74.8
CCCc1c(O)nc(SCC(=O)O)[nH]c1=O	CHOP inh 76
CS(=O)(=O)c1ccc(Cl)c(C(=O)OCC(=O)NC2CCCCCCC2)c1	none (no result: CHOP inh)
Cc1ccc(S(=O)(=O)N2CCN(C(=O)COC(=O)C3CCC3)CC2)cc1	none (no result: CHOP inh)
Cc1ccccc1NC(=O)C1CCCN1S(=O)(=O)c1ccccc1C(F)(F)F (stereo not drawn)	none (no result: CHOP inh)
O=C(CN1C(=O)c2ccccc2S1(=O)=O)c1ccc(F)cc1	none
COc1cc(NS(=O)(=O)c2cn(C)cn2)cc(OC)c1	none (no result: CHOP inh)
CCCc1c(OCCCOc2ccc(OCC(=O)O)cc2)ccc(C(C)=O)c1O	none
CN(C)C=NC(=O)c1[nH]c2ccc(Cl)cc2c1-c1ccccc1	none (no result: CHOP inh)
CN(C)C(=O)Cn1cnc2c(cnn2-c2ccccc2Cl)c1=O	CHOP inh 89
C/C(=C\C(=O)c1ccc(Br)cc1)NCc1ccc(C)cc1	CHOP inh 77
Cc1ccc(S(=O)(=O)Nc2ccc(O)c3ncccc23)cc1	CHOP inh 73
N#CC1=C(N)Oc2c(ccc3cccnc23)C1c1ccccc1 (stereo not drawn)	none
CCOC(=O)c1nnn2c1nc(N1CCCCC1)c1ccccc12	none
O=C(CN1C(=O)/C(=C\c2cccc(F)c2)Oc2ccccc21)N1CCN(c2ccccn2)CC1	none

Assay outcomes as filed in PubChem BioAssay.
